From ChEMBL document CHEMBL1153233, “Novel substituted (Z)-5-((N-benzyl-1H-indol-3-yl)methylene)imidazolidine-2,4-diones and 5-((N-benzyl-1H-indol-3-yl)methylene)pyrimidine-2,4,6(1H,3H,5H)-triones as potent radio-sensitizing agents” (2010)

System: HT-29
Assay: Radiosensitization activity against human HT-29 cells assessed as survival relative to control
Assay type: functional
How it was run: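 HT-29 colorectal adenocarcinoma cells exposed to analog at 25 µM (or DMSO vehicle) for 2 h at 37 °C, then irradiated with 4 Gy. Analog washed off, cells kept 14 days in fresh medium, colonies stained with crystal violet and counted. Surviving fraction taken as colonies over cells treated. Relative survival is survival with radiation plus analog divided by survival with radiation alone, with vehicle set at 1.0.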

Compound	Ratio
COc1ccc(Cn2cc(C=C3C(=O)NC(=O)NC3=O)c3ccccc32)cc1	1.18
COc1ccc(Cn2cc(/C=C3\NC(=O)NC3=O)c3cc(Br)ccc32)cc1	1.29
O=C1NC(=O)C(=Cc2cn(Cc3ccc([N+](=O)[O-])cc3)c3ccccc23)C(=O)N1	0.44
N#Cc1ccc(Cn2cc(/C=C3\NC(=O)NC3=O)c3ccccc32)cc1	1.53
COC(=O)c1ccc(Cn2cc(/C=C3\NC(=O)NC3=O)c3ccccc32)cc1	1
O=C1NC(=O)/C(=C/c2cn(Cc3ccc(F)cc3)c3ccccc23)N1	0.91
Cc1ccc(Cn2cc(/C=C3\NC(=O)NC3=O)c3ccccc32)cc1	1.06
O=C1NC(=O)C(=Cc2cn(Cc3ccccc3Br)c3ccccc23)C(=O)N1	1.14
COc1ccc2c(c1)c(/C=C1\NC(=O)NC1=O)cn2Cc1ccccc1	1.38
O=C1NC(=O)/C(=C/c2cn(Cc3ccc([N+](=O)[O-])cc3)c3ccccc23)N1	1.14
O=C1NC(=O)/C(=C/c2cn(Cc3ccccc3)c3ccc(Br)cc23)N1	1.06
O=C1NC(=O)/C(=C/c2cn(Cc3ccccc3)c3ccc(Cl)cc23)N1	1.38
O=C1NC(=O)C(=Cc2cn(Cc3ccc(Cl)cc3)c3ccccc23)C(=O)N1	0.91
Cc1ccc2c(c1)c(/C=C1\NC(=O)NC1=O)cn2Cc1ccccc1	1.18
COc1ccc2c(c1)c(C=C1C(=O)NC(=O)NC1=O)cn2Cc1ccccc1	1.73
O=C1NC(=O)C(=Cc2cn(Cc3ccccc3)c3ccccc23)C(=O)N1	1.35
O=C1NC(=O)C(=Cc2cn(Cc3ccccc3)c3ccc(Cl)cc23)C(=O)N1	1.38
O=C1NC(=O)/C(=C/c2cn(Cc3ccccc3)c3ccccc23)N1	1.3
N#Cc1ccc(Cn2cc(C=C3C(=O)NC(=O)NC3=O)c3ccccc32)cc1	0.23
O=C1NC(=O)/C(=C/c2cn(Cc3ccccc3Br)c3ccccc23)N1	1.18
COC(=O)c1ccc(Cn2cc(C=C3C(=O)NC(=O)NC3=O)c3ccccc32)cc1	0.64
O=C1NC(=O)/C(=C/c2cn(Cc3ccc(Cl)cc3)c3ccccc23)N1	1.44
